Assay results collected from several papers.
Protocols differ between the studies behind these lines.
MET: Hepatocyte growth factor receptor (MET, Homo sapiens, UniProt P08581)
IDE: Insulin-degrading enzyme (IDE, Homo sapiens, UniProt P14735)
KCNA5: Potassium voltage-gated channel subfamily A member 5 (KCNA5, Homo sapiens, UniProt P22460)
P2RX7: P2X purinoceptor 7 (P2RX7, Homo sapiens, UniProt Q99572)
gag-pol integrase: Gag-Pol polyprotein, integrase (gag-pol, Human immunodeficiency virus 1, UniProt P12497)
crk3: crk3 (Leishmania mexicana, UniProt O15851)
CSF1R: Macrophage colony-stimulating factor 1 receptor (CSF1R, Homo sapiens, UniProt P07333)
JAK3: Tyrosine-protein kinase JAK3 (JAK3, Homo sapiens, UniProt P52333)

Compound | target | observed | action | method | setting | IC50 [nM]
CC(C)C[C@H](CC(=O)NO)C(=O)N[C@@H](Cc1ccccc1)C(=O)NCCN1CCOCC1 | Interstitial collagenase (MMP1, Homo sapiens, UniProt P03956) | enzyme activity | inhibitor | absorbance |  | 3
CC(C)C[C@H](NC(=O)[C@H](Cc1ccccc1)NC(=O)[C@H](Cc1ccc(O)cc1)NC(=O)CNC(=O)[C@H](CCCNC(=N)N)NC(=O)[C@H](CO)NC(=O)[C@H](CCC(N)=O)NC(=O)[C@H](CO)NC(=O)[C@H](C)NC(=O)[C@H](Cc1ccccc1)NC(=O)[C@@H]1CCCN1C(=O)[C@H](CO)NC(=O)[C@H](CCC(N)=O)NC(=O)[C@H](Cc1ccccc1)NC(=O)[C@H](CCC(=O)O)NC(=O)[C@H](CCC(=O)O)NC(=O)[C@H](CC(=O)O)NC(=O)[C@@H](NC(=O)[C@H](CCCNC(=N)N)NC(=O)[C@@H](N)Cc1ccccc1)C(C)C)C(=O)N[C@@H](Cc1ccccc1)C(=O)N[C@@H](CCCNC(=N)N)C(=O)N1CCC[C@H]1C(=O)N[C@@H](CCCNC(=N)N)C(=O)N[C@@H](CC(N)=O)C(N)=O | Neuromedin-U receptor 2 (NMUR2, Homo sapiens, UniProt Q9GZQ4) | ligand displacement |  | radioligand | cell membranes | 0.22
Cc1cc(Oc2ccc(NC(=O)c3cc(-c4cccs4)no3)cc2)c2nncn2n1 | MET | enzyme activity | inhibitor | mobility shift |  | 880
CC(C)OC(=O)[C@H](Cc1c[nH]cn1)NC(=O)CN(CC(=O)O)Cc1ccccc1 | IDE | enzyme activity | inhibitor | fluorescence |  | 300
O=C(Nc1ccn(Cc2ccc(O)cc2C(F)(F)F)n1)c1c(F)cccc1F | KCNA5 | ion current | inhibitor |  |  | > 10000
O=C(Nc1ccccc1OS(=O)(=O)c1ccc([N+](=O)[O-])cc1)c1ccc2ncccc2c1 | P2RX7 | calcium signal | antagonist |  |  | 1810
Cc1cc(Oc2ccc(NC(=O)c3cc(-c4cccs4)no3)cc2F)c2nncn2n1 | MET | enzyme activity | inhibitor | mobility shift |  | 540
CC(C)(C)OC(=O)N1CCC(C(=O)N[C@@H](Cc2ccc3ccccc3c2)C(=O)O)(c2ccccc2)CC1 | gag-pol integrase | enzyme activity | inhibitor | TR-FRET |  | 90300
CC1(C)CC(=O)C=C(NC(=O)Nc2ccc(O)cc2)C1 | crk3 | enzyme activity | inhibitor | radiometric |  | 3300
O=C(O)CN(CCCc1ccccc1)CC(=O)N[C@@H](Cc1c[nH]cn1)C(=O)NCc1ccccc1 | IDE | enzyme activity | inhibitor | fluorescence |  | 400
Cc1ccc(C(=O)Nc2ccc(Oc3cc4cnn(C)c4cc3-c3cn[nH]c3)c(F)c2)c(=O)n1-c1ccc(F)cc1 | CSF1R | phosphorylation in cells | inhibitor | western blot |  | 300
CC(C)(C)n1nc(-c2cnc3cc(OC4CC4)ccc3c2)c(C(N)=O)c1N | JAK3 | cell-free assay |  |  |  | > 10000
CNC(=O)c1cc2c(Oc3ccc(NC(=O)C4(C(=O)Nc5ccc(F)cc5)CC4)cc3)ccnc2cc1OC | Hepatocyte growth factor receptor (MET, Homo sapiens, UniProt P08581, D1228H) | enzyme activity | inhibitor | radiometric |  | 4
CCOC(=O)c1cnc2[nH]ccc2c1N[C@@H]1CCCN(C(=O)CC#N)C1 | JAK3 | enzyme activity | inhibitor |  |  | 3.6
O=C(O)[C@H](Cc1ccc2ccccc2c1)NC(=O)C1(c2ccc3ccccc3c2)CCN(S(=O)(=O)c2ccccc2)CC1 | gag-pol integrase | enzyme activity | inhibitor | TR-FRET |  | 54700
O=C(Nc1ccccc1OS(=O)(=O)c1ccc(F)cc1)c1ccc2ncccc2c1 | P2RX7 | calcium signal | antagonist |  |  | 624
COC(=O)[C@H](Cc1c[nH]cn1)NC(=O)CN(Cc1ccccc1)c1c(O)c(=O)c1=O | IDE | enzyme activity | inhibitor | fluorescence |  | 12500
CCOC(=O)CC1=C/C(=C\c2ccc(-c3ccccc3)cc2)c2ccc(F)cc21 | Prostaglandin G/H synthase 2 (Ptgs2, Mus musculus, UniProt Q05769) | enzyme activity | inhibitor |  |  | ~10000
CCCCCCCCCCC[C@@H](C[C@@H]1OC(=O)[C@H]1CCCCCC)OC(=O)[C@H](CC(C)C)NC=O | Lysosomal acid lipase/cholesteryl ester hydrolase (LIPA, Homo sapiens, UniProt P38571) | enzyme activity | inhibitor |  |  | 168
CCOc1ccc2c(-c3cc(C)nc(Nc4cc(OC)cc(C(F)(F)F)c4)n3)cnn2n1 | Homeodomain-interacting protein kinase 1 (HIPK1, Homo sapiens, UniProt Q86Z02) | enzyme activity | inhibitor |  |  | > 10000
O=C(O)CN(CCCc1ccccc1)CC(=O)N[C@H](CO)Cc1c[nH]cn1 | IDE | enzyme activity | inhibitor | fluorescence |  | 1600
C[C@H]1C[C@@H](N2C(=N)N[C@](C)(c3cccc(Nc4ccc(C5CC5)nc4)c3Cl)CC2=O)CCO1 | KCNA5 | ion current | inhibitor | patch clamp |  | 4620
O=C(O)[C@H](Cc1ccccc1)NC(=O)C1(c2ccc(F)cc2)CCN(S(=O)(=O)c2ccccc2)CC1 | gag-pol integrase | enzyme activity | inhibitor | TR-FRET |  | 91300

Compound | target | observed | action | method | setting | IC50 [nM]
COC(=O)[C@H](Cc1c[nH]cn1)NC(=O)CN(CC(=O)O)Cc1ccncc1 | IDE | enzyme activity | inhibitor | fluorescence |  | 6300
CC/C=C\C/C=C\C/C=C\C/C=C\C/C=C\CCCC(=O)O | DNA polymerase beta (Rattus norvegicus, UniProt P06766) | enzyme activity | inhibitor |  |  | 88500
CC(C)(C)OC(=O)N1CCC(C(=O)N[C@@H](Cc2ccccc2)C(=O)O)(c2ccc(-c3ccccc3)cc2)CC1 | gag-pol integrase | enzyme activity | inhibitor | TR-FRET |  | 64400
O=C(Nc1cc(-c2ccc(Cl)cc2)[nH]n1)c1cccnc1 | crk3 | enzyme activity | inhibitor | radiometric |  | 2400
CCCc1ccc(S(=O)(=O)Oc2ccccc2NC(=O)c2ccc3ncccc3c2)cc1 | P2RX7 | calcium signal | antagonist |  |  | 2170
O=C(Nc1ccccc1)c1cc([N+](=O)[O-])ccc1Cl | Peroxisome proliferator-activated receptor alpha (PPARA, Homo sapiens, UniProt Q07869) | ligand displacement |  | TR-FRET |  | 26
CCn1ncc2c1-c1cnc(N)c(c1)O[C@H](C)c1cc(F)ccc1-c1nn(C)nc1C2 | CSF1R | enzyme activity | inhibitor | radiometric |  | 489
CN(C)C(=O)[C@H](Cc1c[nH]cn1)NC(=O)CN(CC(=O)O)Cc1ccccc1 | IDE | enzyme activity | inhibitor | fluorescence |  | 6900
Cc1cc(Oc2ccc(NC(=O)c3sc(-c4ccc(F)cc4)nc3C)cc2)c2nncn2n1 | MET | enzyme activity | inhibitor | mobility shift |  | 790
COc1ccc2c(Oc3ccc4c(C(=O)Nc5ccccc5N)cccc4c3)ccnc2c1 | MET | enzyme activity | inhibitor |  |  | > 500
Cc1cnc(-c2ccc(-c3ccc(NC(=O)Nc4c(F)cc(F)cc4F)cc3F)c3c2C(=O)NC3)[nH]1 | MET | enzyme activity | inhibitor |  |  | 13.6
CN1CCN(c2ccc(Nc3ncc4cc(C#N)c(=O)n(C5CCCC5)c4n3)cc2)CC1 | Serine/threonine-protein kinase Nek9 (NEK9, Homo sapiens, UniProt Q8TD19) | enzyme activity | inhibitor |  |  | 399
CC[C@H](C)[C@H](NC(C)=O)C(=O)N[C@@H](CCC(=O)O)C(=O)N[C@H](C(=O)N[C@H](C=O)CC(=O)O)[C@@H](C)O | Caspase-1 (CASP1, Homo sapiens, UniProt P29466) | enzyme activity | inhibitor |  |  | 17.3
CCCC[C@H](NC(=O)C1CN(C)C1)c1ncc(-c2cc3ccccc3nc2OC)[nH]1 | Histone deacetylase 3 (HDAC3, Homo sapiens, UniProt O15379) | enzyme activity | inhibitor |  |  | 16
CC(C)n1nc(-c2ccc3c(c2)sc2ccccc23)c2c(N)ncnc21 | Calmodulin-domain protein kinase 1, putative (Cryptosporidium parvum, UniProt A3FQ16) | enzyme activity | inhibitor |  |  | > 3000
COc1ccc(-c2n[nH]c(=S)o2)cc1 | P2RX7 | calcium signal | antagonist |  |  | 8290
CCOCc1nc(O)c(-c2nnc(Cc3ccc(Cl)cn3)o2)c(O)c1-c1c(OC)cccc1OC | Alpha-1B adrenergic receptor (ADRA1B, Homo sapiens, UniProt P35368) | ligand displacement |  | radioligand |  | > 30000
COC(=O)[C@H](Cc1c[nH]cn1)NC(=O)CN(CCc1c[nH]c2ccccc12)CC(=O)O | IDE | enzyme activity | inhibitor | fluorescence |  | 1200
CCCN(CCC)S(=O)(=O)c1ccc(-c2n[nH]c(=S)o2)cc1 | P2RX7 | calcium signal | antagonist |  |  | 6110
COC(=O)[C@H](Cc1c[nH]cn1)NC(=O)CN(CC(=O)O)Cc1ccc(C(C)(C)C)cc1 | IDE | enzyme activity | inhibitor | fluorescence |  | 2900
O=C(O)C(CCC(c1ccccc1)(c1ccccc1)c1ccccc1)NCc1ccccc1 (racemic) | Kinesin-like protein KIF11 (KIF11, Homo sapiens, UniProt P52732) | ATPase activity | inhibitor |  |  | > 49200
Nc1ncnc2c1c(COc1cccc(Cl)c1)nn2C1CCOCC1 | TGF-beta receptor type-1 (TGFBR1, Homo sapiens, UniProt P36897) | cell-free assay |  | TR-FRET |  | 820
